# From ChEMBL document CHEMBL1124586, “Carbohydrate biguanides as potential hypoglycemic agents” (1989)
# Key:
# Format in all cases: functional
# Rattus norvegicus [1] = experiment: Rise in the blood glucose level after 0 min following 100 mg/kg oral dose in fasted nondiabetic rats
# How it was run: (§1)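 Rats fasted 18 h, dosed orally (0.5% w/v methylcellulose suspension or aqueous solution; controls got the same vehicle) 60 min before an oral glucose load of 1.0 g/kg. Tail-vein blood was taken just before (0 min) and 30 min after glucose. Whole blood was deproteinized with Ba(OH)2/ZnSO4 and glucose read by glucose oxidase. Values are mean ± SEM, n rats per group.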
# Rattus norvegicus [2] = experiment: Rise in the blood glucose level after 30 min following 100 mg/kg oral dose in fasted nondiabetic rats; how it was run: as §1
# Rattus norvegicus [3] = experiment: Rise in the glucose level 100 mg/kg oral dose in fasted nondiabetic rats
# How it was run: (§2)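 Fasted rats (18 h) were given oral drug or vehicle 60 min before 1.0 g/kg oral glucose, with glucose-oxidase readings on tail blood at 0 and 30 min. The change from 0 min was corrected by subtracting the change in vehicle rats given no glucose. Groups were compared with vehicle by ANOVA/Dunnett (p ≤ 0.05). % inhibition = 100(ΔGV − ΔGD)/ΔGV.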
# Rattus norvegicus [4] = experiment: Percent inhibition of glucose rise, following 100 mg/kg oral dose in fasted nondiabetic rats
# How it was run: (§3)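 Rats fasted 18 h were dosed orally around 9 a.m. with drug or vehicle (0.5% w/v methylcellulose suspension or aqueous solution), dosed on salt-free basis by mean group body weight, 60 min before oral glucose 1.0 g/kg. Tail-vein blood at 0 and 30 min, glucose oxidase on deproteinized whole blood. Rise corrected for no-glucose vehicle rats; %inhibition = 100(ΔGV−ΔGD)/ΔGV; mean ± SEM.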
# Rattus norvegicus [5] = experiment: Rise in the blood glucose level after 0 min following 200 mg/kg oral dose in fasted nondiabetic rats; how it was run: as §1
# Rattus norvegicus [6] = experiment: Percent inhibition of glucose rise, following 200 mg/kg oral dose in fasted nondiabetic rats; how it was run: as §3
# Rattus norvegicus [7] = experiment: Rise in the blood glucose level after 30 min following 200 mg/kg oral dose in fasted nondiabetic rats; how it was run: as §1
# Rattus norvegicus [8] = experiment: Rise in the blood glucose level at 100 mg/kg oral dose in fasted nondiabetic rats; how it was run: as §2
# Rattus norvegicus [9] = experiment: Rise in the blood glucose level at 200 mg/kg oral dose in fasted nondiabetic rats; how it was run: as §2
# Rattus norvegicus [10] = experiment: Rise in the blood glucose level after 0 min following 10 mg/kg oral dose in fasted nondiabetic rats; how it was run: as §1
# Rattus norvegicus [11] = experiment: Rise in the blood glucose level after 0 min following 150 mg/kg oral dose in fasted nondiabetic rats; how it was run: as §1
# Rattus norvegicus [12] = experiment: Percent inhibition of glucose rise, following 10 mg/kg oral dose in fasted nondiabetic rats; how it was run: as §3
# Rattus norvegicus [13] = experiment: Percent inhibition of glucose rise, following 150 mg/kg oral dose in fasted nondiabetic rats; how it was run: as §3
# Rattus norvegicus [14] = experiment: Percent inhibition of glucose rise, following 300 mg/kg oral dose in fasted nondiabetic rats; how it was run: as §3
# Rattus norvegicus [15] = experiment: Percent inhibition of glucose rise, following 50 mg/kg oral dose in fasted nondiabetic rats; how it was run: as §3
# Rattus norvegicus [16] = experiment: Rise in the blood glucose level after 0 min following 300 mg/kg oral dose in fasted nondiabetic rats; how it was run: as §1
# Rattus norvegicus [17] = experiment: Rise in the blood glucose level after 0 min following 50 mg/kg oral dose in fasted nondiabetic rats; how it was run: as §1
# Rattus norvegicus [18] = experiment: Rise in the blood glucose level after 30 min following 10 mg/kg oral dose in fasted nondiabetic rats; how it was run: as §1
# Rattus norvegicus [19] = experiment: Rise in the blood glucose level after 30 min following 150 mg/kg oral dose in fasted nondiabetic rats; how it was run: as §1
# Rattus norvegicus [20] = experiment: Rise in the blood glucose level after 30 min following 300 mg/kg oral dose in fasted nondiabetic rats; how it was run: as §1
# Rattus norvegicus [21] = experiment: Rise in the blood glucose level after 30 min following 50 mg/kg oral dose in fasted nondiabetic rats; how it was run: as §1
# Rattus norvegicus [22] = experiment: Rise in the blood glucose level at 10 mg/kg oral dose in fasted nondiabetic rats; how it was run: as §2
# Rattus norvegicus [23] = experiment: Rise in the blood glucose level at 150 mg/kg oral dose in fasted nondiabetic rats; how it was run: as §2
# Rattus norvegicus [24] = experiment: Rise in the blood glucose level at 300 mg/kg oral dose in fasted nondiabetic rats; how it was run: as §2
# Rattus norvegicus [25] = experiment: Rise in the blood glucose level at 50 mg/kg oral dose in fasted nondiabetic rats; how it was run: as §2
Structure (SMILES),Glucose rise (Rattus norvegicus [1]) [mg/dL],Glucose rise (Rattus norvegicus [2]) [mg/dL],Glucose rise (Rattus norvegicus [3]) [mg/dL],inhibition in vivo at 100 mg/kg (Rattus norvegicus [4]) [%],further results
N=C(N)/N=C(\N)NCC1OC(O)[C@H](O)C(O)C1O (some centres undefined),68,145,77,-14,
COC1OC(C/N=C(/N)N=C(N)N)[C@@H](OCc2ccccc2)C(OCc2ccccc2)[C@H]1OCc1ccccc1 (some centres undefined),82,123,41,47,
CC1(C)O[C@@H]2CO[C@@]3(C/N=C(/N)N=C(N)N)OC(C)(C)OC3[C@@H]2O1 (some centres undefined),67,152,85,-29,
N=C(N)/N=C(\NCCc1ccccc1)NC1OC(CO)[C@@H](O)C(O)[C@H]1O (some centres undefined),74,137,63,9,
CO[C@H]1OC(CNC(=N)NC(=N)N)[C@@H](O)C(O)[C@H]1O (some centres undefined),72,133,61,12,
N=C(N)/N=C(\N)NCCC1OC(CO)[C@@H](O)C1O (some centres undefined),74,127,53,26,
N=C(N)/N=C(\S)NC1OC(CO)[C@@H](O)C(O)[C@H]1O (some centres undefined),76,139,63,9,
CC1(C)OC2C(C/N=C(\N)N=C(N)N)O[C@@H]3OC(C)(C)O[C@@H]3C2O1 (some centres undefined),67,141,74,-12,
CC1(C)O[C@H]2OC3C(OC(C)(C)O[C@@H]3C/N=C(\N)N=C(N)N)[C@H]2O1 (some centres undefined),78,118,,48,Glucose rise (Rattus norvegicus [5]): 78 mg/dL; inhibition in vivo at 200 mg/kg (Rattus norvegicus [6]): 45%; Glucose rise (Rattus norvegicus [7]): 121 mg/dL; Glucose rise (Rattus norvegicus [8]): 40 mg/dL; Glucose rise (Rattus norvegicus [9]): 43 mg/dL
CN(C)C(=N)NC(=N)N [METFORMIN],68,113,45,41,
N=C(N)NC(=N)NCCc1ccccc1 [PHENFORMIN],70,101,,64,Glucose rise (Rattus norvegicus [10]): 61 mg/dL; Glucose rise (Rattus norvegicus [11]): 58 mg/dL; inhibition in vivo at 10 mg/kg (Rattus norvegicus [12]): 0%; inhibition in vivo at 150 mg/kg (Rattus norvegicus [13]): 71%; inhibition in vivo at 300 mg/kg (Rattus norvegicus [14]): 81%; inhibition in vivo at 50 mg/kg (Rattus norvegicus [15]): 57%; Glucose rise (Rattus norvegicus [16]): 70 mg/dL; Glucose rise (Rattus norvegicus [17]): 63 mg/dL; Glucose rise (Rattus norvegicus [18]): 129 mg/dL; Glucose rise (Rattus norvegicus [19]): 84 mg/dL; Glucose rise (Rattus norvegicus [20]): 21 mg/dL; Glucose rise (Rattus norvegicus [21]): 98 mg/dL; Glucose rise (Rattus norvegicus [22]): 68 mg/dL; Glucose rise (Rattus norvegicus [8]): 31 mg/dL; Glucose rise (Rattus norvegicus [23]): 26 mg/dL; Glucose rise (Rattus norvegicus [24]): 21 mg/dL; Glucose rise (Rattus norvegicus [25]): 35 mg/dL
